{"data": "Results pooled from the literature", "target": "Protein kinase C epsilon type (PRKCE, Homo sapiens, UniProt Q02156)", "One construct used (Q02156 1-737)": "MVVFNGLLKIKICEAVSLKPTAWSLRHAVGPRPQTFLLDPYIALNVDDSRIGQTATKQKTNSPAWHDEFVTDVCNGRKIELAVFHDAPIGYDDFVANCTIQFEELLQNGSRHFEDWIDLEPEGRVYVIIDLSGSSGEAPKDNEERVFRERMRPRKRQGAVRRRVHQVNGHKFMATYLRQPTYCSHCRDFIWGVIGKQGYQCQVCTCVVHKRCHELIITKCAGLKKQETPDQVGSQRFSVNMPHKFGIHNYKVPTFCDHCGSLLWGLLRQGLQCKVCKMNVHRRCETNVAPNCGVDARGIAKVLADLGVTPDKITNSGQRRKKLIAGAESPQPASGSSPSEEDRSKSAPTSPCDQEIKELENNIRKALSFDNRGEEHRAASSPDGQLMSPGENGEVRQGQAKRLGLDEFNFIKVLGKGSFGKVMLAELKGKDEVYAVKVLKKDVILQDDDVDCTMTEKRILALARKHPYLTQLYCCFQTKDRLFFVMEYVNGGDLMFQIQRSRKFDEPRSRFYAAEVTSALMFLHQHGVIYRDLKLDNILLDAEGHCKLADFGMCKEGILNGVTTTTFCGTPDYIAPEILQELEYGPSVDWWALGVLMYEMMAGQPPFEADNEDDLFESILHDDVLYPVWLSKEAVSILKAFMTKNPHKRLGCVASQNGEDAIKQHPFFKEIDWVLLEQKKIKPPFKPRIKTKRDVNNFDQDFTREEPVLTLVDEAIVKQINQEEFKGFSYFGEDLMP", "note": "Protocols differ between the studies behind these lines."}
{"SMILES": "N#CCCc1ccc2c(c1)-c1[nH]c3ccc([N+](=O)[O-])cc3c1CC(=O)N2", "assay": "cell-free assay", "conditions": "0.5 µM", "quantity": "remaining signal", "value": "95.4%"}
{"SMILES": "CCCCN(CCCC)C(=O)CN1C[C@@H](c2cc(OC)c3c(c2)OCO3)[C@H](C(=O)O)[C@H]1CC(C)(C)CCC", "assay": "cell-free assay, competition with immobilised ligand", "conditions": "1 µM", "quantity": "remaining binding", "value": "100%"}
{"SMILES": "COc1cc(Cl)c(C(=O)N[C@@H](CN[C@H]2CC[C@@H](N)CC2)Cc2ccc(C#N)cc2)cc1-c1ccc(CN[C@H](C)c2ccc(C)cc2)o1", "assay": "enzyme activity, inhibitor", "conditions": "1 µM", "quantity": "remaining activity", "value": "85%"}
{"SMILES": "CN1CC(Oc2cnc(C#N)cc2-c2ccn3nc(NC(=O)C4CC4)cc3c2)C1", "assay": "enzyme activity, inhibitor", "conditions": "1 µM", "quantity": "inhibition", "value": "6%"}
{"SMILES": "O=C(Nc1cnn(-c2csc(C(=O)NC3COC3)c2)c1)Nc1c(F)cccc1Cl", "assay": "enzyme activity, inhibitor", "conditions": "5 µM", "quantity": "remaining activity", "value": "94.2%"}
{"SMILES": "CN(C)c1ncnc(-c2ccc3nc(Nc4cc(CN5CCN(C(=O)CC(F)(F)F)CC5)ccn4)[nH]c3c2)c1Cl", "assay": "cell-free assay, competition with immobilised ligand", "conditions": "1 µM", "quantity": "remaining binding", "value": "100%"}
{"SMILES": "CC(C)(C)c1nc2c(s1)c1nc(N)ncc1c1ccc(NS(=O)(=O)c3c(F)cccc3F)c(F)c12", "assay": "enzyme activity, inhibitor, radiometric", "conditions": "1 µM", "quantity": "remaining activity", "value": "133%"}
{"SMILES": "O=C1Nc2ccc(Cl)cc2C1=Cc1cc(Cl)c(O)c(Cl)c1", "assay": "cell-free assay", "conditions": "0.5 µM", "quantity": "remaining signal", "value": "100%"}
{"SMILES": "O=C(Nc1cccnn1)N1CC(C/C=C/c2cncc(Oc3ccc(C(F)(F)F)cn3)n2)C1", "assay": "cell-free assay, competition with immobilised ligand", "conditions": "1 µM", "quantity": "remaining binding", "value": "100%"}
{"SMILES": "CC/C(=N\\NC(=O)NCc1cccc(O)c1)c1ccc(O)c(C)c1O", "assay": "enzyme activity, inhibitor", "conditions": "0.1 µM", "quantity": "inhibition", "value": "19.6%"}
{"SMILES": "Cc1ccc(C(=O)NCc2ccsc2)cc1C#Cc1cn(C(C)C)c2ncnc(N)c12", "assay": "enzyme activity, inhibitor", "conditions": "1 µM", "quantity": "activity vs control", "value": "104%"}
{"SMILES": "O=C(O)c1cc(-c2ccc(C3CCNCC3)cc2)c2ccc(-c3ccc(C(F)(F)F)cc3)cc2c1", "assay": "cell-free assay, competition with immobilised ligand", "conditions": "1 µM", "quantity": "remaining binding", "value": "100%"}
{"SMILES": "COc1ccc(COc2ccc(Cc3cnc(N)nc3N)cc2OC)cc1", "assay": "cell-free assay", "conditions": "0.5 µM", "quantity": "remaining signal", "value": "95.7%"}
{"SMILES": "CN([C@@H]1CCc2c(CC(=O)O)c3cc(S(C)(=O)=O)ccc3n2C1)S(=O)(=O)c1ccc(F)cc1", "assay": "cell-free assay, competition with immobilised ligand", "conditions": "1 µM", "quantity": "remaining binding", "value": "87%"}
{"SMILES": "COc1cc2ncnc(Nc3ccc(Oc4ccccc4)c(C)c3C)c2cc1OC", "assay": "enzyme activity, inhibitor", "conditions": "1 µM", "quantity": "inhibition", "value": "-5%"}
{"SMILES": "CCN(CC)c1ccc(C2=NNC(=O)CC2C)cc1[N+](=O)[O-] (stereo not shown)", "assay": "enzyme activity, inhibitor", "conditions": "10 µM", "quantity": "remaining activity", "value": "95%"}
{"SMILES": "Nc1c(C(=O)NCc2ccc(C(=O)NCCCC3CCCCC3)cc2)cnn1-c1ccccc1", "assay": "cell-free assay, competition with immobilised ligand", "conditions": "0.1 µM", "quantity": "remaining binding", "value": "100%"}
{"SMILES": "O=C(CSc1nc2nccnc2c(=O)n1CCc1ccccc1)Nc1nccs1", "assay": "enzyme activity, inhibitor", "conditions": "10 µM", "quantity": "inhibition", "value": "-23%"}
{"SMILES": "CNC(=O)Nc1ccc2c(c1)CC[C@@]21OC(=O)N(CC(=O)N(Cc2ccc(F)cc2)[C@@H](C)C(F)(F)F)C1=O", "assay": "cell-free assay, competition with immobilised ligand", "conditions": "1 µM", "quantity": "remaining binding", "value": "22%"}
{"SMILES": "CCCS(=O)(=O)Nc1ccc(F)c(C(=O)c2c[nH]c3ncc(-c4ccc(Cl)cc4)cc23)c1F", "assay": "enzyme activity, inhibitor", "conditions": "1 µM", "quantity": "inhibition", "value": "< 10%"}
{"SMILES": "Cn1cncc1C1=CN(c2ncnc3[nH]cnc23)CCS1", "assay": "enzyme activity, inhibitor, radiometric", "conditions": "50 nM", "quantity": "inhibition", "value": "25.8%"}
{"SMILES": "Nc1nc(Nc2ccc(S(N)(=O)=O)cc2)nn1C(=O)c1c(F)cccc1F", "assay": "cell-free assay", "conditions": "0.5 µM", "quantity": "remaining signal", "value": "97.2%"}
{"SMILES": "Cc1cc(NC(=O)c2cccc3cc(-c4cccc5[nH]nc(N)c45)ccc23)ccc1F", "assay": "enzyme activity, inhibitor", "conditions": "0.1 µM", "quantity": "activity vs control", "value": "84%"}
{"SMILES": "CCOC(=O)c1cc2cc(-c3cc(C(=O)NCc4ccc(C(=O)O)cc4)nn3C)ccc2[nH]1", "assay": "cell-free assay, competition with immobilised ligand", "conditions": "0.1 µM", "quantity": "remaining binding", "value": "90%"}
{"SMILES": "Cc1ccc(Nc2nccc(N(C)c3ccc4c(C)n(C)nc4c3)n2)cc1S(N)(=O)=O", "assay": "enzyme activity, inhibitor", "conditions": "10 µM", "quantity": "inhibition", "value": "12%"}
